Reference: ChEMBL document CHEMBL2202976, “Structure requirements for anaerobe processing of azo compounds: implications for prodrug design” (Bioorg Med Chem Lett, 2012)

How the values were obtained:
Assay type in all cases: ADME; call rule not given here
[1] = Drug metabolism assessed as Clostridium perfringens azoreductase-mediated dihydroquinolone derivative formation by HPLC analysis
[2] = Drug metabolism assessed as Clostridium perfringens-mediated hydrazine intermediate formation at 6 hrs by LCMS analysis
How it was run: (§1)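 Azo substrate incubated in Clostridium perfringens culture. Samples taken at 0 h and 6 h and analysed by LCMS, resolving parent azo isomer peaks from the hydrazine intermediate peak.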

[3] = test system: azoreductase; experiment: Drug metabolism assessed as Clostridium perfringens azoreductase-mediated reduction at 6 hrs by HPLC analysis; conditions: read-out: Drug metabolism
How it was run: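 Azo substrates incubated with Clostridium perfringens culture and sampled over time to 6 h. Parent loss and product formation followed by reverse-phase HPLC with PDA UV detection, with the azo chromophore absorbing at 300–400 nm.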

[4] = Prodrug conversion assessed as Clostridium perfringens azoreductase-mediated prednisolone formation by HPLC analysis
[5] = Drug metabolism assessed as Clostridium perfringens azoreductase-mediated reoxidation of hydrazine intermediate to parent azo compound at 6 hrs by LCMS analysis; how it was run: as §1
[6] = Prodrug conversion assessed as Clostridium perfringens azoreductase-mediated disproportionation to parent amine by HPLC analysis
[7] = Drug metabolism assessed as Clostridium perfringens azoreductase-mediated hydrazine intermediate formation by LCMS analysis; how it was run: as §1
[8] = Drug metabolism assessed as Clostridium perfringens azoreductase-mediated reoxidation of hydrazine intermediate to parent azo compound by LCMS analysis; how it was run: as §1
[9] = Drug metabolism assessed as Clostridium perfringens azoreductase-mediated reduction within 4 hrs by HPLC analysis

## C[C@]12C=CC(=O)C=C1CC[C@@H]1[C@@H]2[C@@H](O)C[C@@]2(C)[C@H]1CC[C@]2(O)C(=O)COC(=O)CCc1ccccc1/N=N/c1ccc(C(=O)O)cc1
[1]
  Drug metabolism: Not Active
[2]
  Drug metabolism: Active
[3]
  metabolised at 6 h: 55%
[4]
  Drug metabolism: Not Active
[5]
  Drug metabolism: Active

## O=C(O)CCc1ccccc1/N=N/c1ccc(C(=O)NCC(=O)O)cc1
[4]
  Drug metabolism: Not Active

## FC(F)(F)c1ccc(/N=N/c2ccccc2)cc1
[6]
  Drug metabolism: Active
[7]
  Drug metabolism: Active
[8]
  Drug metabolism: Not Active

## CN(C)c1ccc(/N=N/c2ccccc2C(=O)O)cc1
[9]
  Drug metabolism: Active
[6]
  Drug metabolism: Active

## Oc1ccc(/N=N/c2ccc(Br)cc2)cc1
[9]
  Drug metabolism: Active
[6]
  Drug metabolism: Active

## Brc1ccc(/N=N/c2ccccc2)cc1
[7]
  Drug metabolism: Active
[8]
  Drug metabolism: Active

## O=C(O)c1ccc(/N=N/c2ccccc2)cc1
[7]
  Drug metabolism: Active
[8]
  Drug metabolism: Active

## O=C(O)CCc1ccccc1/N=N/c1ccc(C(=O)O)cc1
[4]
  Drug metabolism: Not Active

## O=C(O)c1ccc(/N=N/c2ccc(O)cc2)cc1
[9]
  Drug metabolism: Active
[6]
  Drug metabolism: Active

## N#Cc1ccc(/N=N/c2ccc(O)cc2)cc1
[9]
  Drug metabolism: Active
[6]
  Drug metabolism: Active

## N#Cc1ccc(/N=N/c2ccccc2)cc1
[7]
  Drug metabolism: Active
[8]
  Drug metabolism: Active

## O=[N+]([O-])c1ccc(/N=N/c2ccc(O)cc2)cc1
[9]
  Drug metabolism: Active
[6]
  Drug metabolism: Active

## CN(C)c1ccc(/N=N/c2ccccc2)cc1 [DIMETHYL YELLOW]
[9]
  Drug metabolism: Active
[6]
  Drug metabolism: Active

## O=C(O)c1cccc(/N=N/c2ccccc2)c1
[7]
  Drug metabolism: Active
[8]
  Drug metabolism: Active
